ChEMBL document CHEMBL1141374 (J Med Chem, 2007)

Key:
T47D = assay: Growth inhibition in T47D cells; type: functional; conditions: Homo sapiens
SK-OV-3 = assay: Growth inhibition in SKOV3 cells; type: functional; conditions: Homo sapiens
BT-549 = assay: Growth inhibition in BT549 cells; type: functional; conditions: Homo sapiens
TK-10 = assay: Growth inhibition in TK10 cells; type: functional; conditions: Homo sapiens
NCI-H522 = assay: Growth inhibition in NCI-H522 cells; type: functional; conditions: Homo sapiens
HeLa = assay: Cytotoxicity against HeLa cell line; type: cell-based; conditions: Homo sapiens
In short: (§1)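 Log-phase cells were diluted to 20 000–30 000 cells/mL, seeded, and left to attach overnight. They were then exposed to compounds at 10^–5–10^–12 M for 72 h at 37 °C in 5% CO2. Viable cells were measured by MTT, with absorbance read at 595 nm. Each compound ran in triplicate in at least three independent assays. IC50 came from nonlinear regression, and average values were reported.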

[1] = Growth inhibition in HS 578T cells; type: functional; conditions: Homo sapiens
HCT-116 = assay: Cytotoxicity against HCT116 cell line; type: cell-based; conditions: Homo sapiens; in short: as §1
SF-539 = assay: Growth inhibition in SF539 cells; type: functional; conditions: Homo sapiens
ZR-75-1 = assay: Cytotoxicity against ZR-75-1 cell line; type: cell-based; conditions: Homo sapiens; in short: as §1
A498 = assay: Growth inhibition in A498 cells; type: functional; conditions: Homo sapiens
786-0 = assay: Growth inhibition in 786-0 cells; type: functional; conditions: Homo sapiens
M14 = assay: Growth inhibition in M14 cells; type: functional; conditions: Homo sapiens
COLO 205 = assay: Growth inhibition in COLO205 cells; type: functional; conditions: Homo sapiens
[2] = Growth inhibition in MDA-MB-231/ATCC cells; type: functional; conditions: Homo sapiens
OVCAR-4 = assay: Growth inhibition in OVCAR4 cells; type: functional; conditions: Homo sapiens
UACC-62 = assay: Growth inhibition in UACC62 cells; type: functional; conditions: Homo sapiens
DU-145 = assay: Growth inhibition in DU145 cells; type: functional; conditions: Homo sapiens
SF-295 = assay: Growth inhibition in SF295 cells; type: functional; conditions: Homo sapiens
HOP-62 = assay: Growth inhibition in HOP62 cells; type: functional; conditions: Homo sapiens
SF-268 = assay: Growth inhibition in SF268 cells; type: functional; conditions: Homo sapiens
MDA-MB-435 = assay: Growth inhibition in MDA-MB-435 cells; type: functional; conditions: Homo sapiens
NCI/ADR-RES = assay: Growth inhibition in NCI/ADR-RES cells; type: functional; conditions: Homo sapiens
UACC-257 = assay: Growth inhibition in UACC257 cells; type: functional; conditions: Homo sapiens
[3] = Growth inhibition in HCC15 cells; type: functional; conditions: Homo sapiens
SNB-75 = assay: Growth inhibition in SNB75 cells; type: functional; conditions: Homo sapiens
SK-MEL-5 = assay: Growth inhibition in SK-MEL-5 cells; type: functional; conditions: Homo sapiens
[4] = Growth inhibition in HCC116 cells; type: functional; conditions: Homo sapiens
CAKI-1 = assay: Growth inhibition in CAK1-1 cells; type: functional; conditions: Homo sapiens
SW-620 = assay: Growth inhibition in SW620 cells; type: functional; conditions: Homo sapiens
NCI-H23 = assay: Growth inhibition in NCI-H23 cells; type: functional; conditions: Homo sapiens
SK-MEL-28 = assay: Growth inhibition in SK-MEL-28 cells; type: functional; conditions: Homo sapiens
ACHN = assay: Growth inhibition in ACHN cells; type: functional; conditions: Homo sapiens
NCI-H226 = assay: Growth inhibition in NCI-H226 cells; type: functional; conditions: Homo sapiens
KM12 = assay: Growth inhibition in KM12 cells; type: functional; conditions: Homo sapiens
HL-60 = assay: Growth inhibition in HL60 cells; type: functional; conditions: Homo sapiens
SN12C = assay: Growth inhibition in SN12C cells; type: functional; conditions: Homo sapiens
OVCAR-3 = assay: Growth inhibition in OVCAR-3 cells; type: functional; conditions: Homo sapiens
NCI-H460 = assay: Growth inhibition in NCI-H460 cells; type: functional; conditions: Homo sapiens
HCC 2998 = assay: Growth inhibition in HCC2998 cells; type: functional; conditions: Homo sapiens
PC-3 = assay: Growth inhibition in PC3 cells; type: functional; conditions: Homo sapiens
HOP-92 = assay: Growth inhibition in HOP92 cells; type: functional; conditions: Homo sapiens
OVCAR-5 = assay: Growth inhibition in OVCAR5 cells; type: functional; conditions: Homo sapiens
HT-29 = assay: Growth inhibition in HT29 cells; type: functional; conditions: Homo sapiens
LOX IMVI = assay: Growth inhibition in LOX IMVI cells; type: functional; conditions: Homo sapiens
RXF 393 = assay: Growth inhibition in RXF393 cells; type: functional; conditions: Homo sapiens
[5] = Cytotoxicity against P-glycoprotein-overexpressing KB-V1 cell line; type: cell-based; conditions: Homo sapiens; in short: as §1
MCF7 = assay: Growth inhibition in MCF7 cells; type: functional; conditions: Homo sapiens
K562 = assay: Growth inhibition in K562 cells; type: functional; conditions: Homo sapiens
OVCAR-8 = assay: Growth inhibition in OVCAR8 cells; type: functional; conditions: Homo sapiens
[6] = Cytotoxicity against KB-3-1 cell line; type: cell-based; conditions: Homo sapiens; in short: as §1
CCRF-CEM = assay: Growth inhibition in CCRF-CEM cells; type: functional; conditions: Homo sapiens
A549 = assay: Growth inhibition in A549 cells; type: functional; conditions: Homo sapiens
UO-31 = assay: Growth inhibition in UO31 cells; type: functional; conditions: Homo sapiens
U-251 = assay: Growth inhibition in U251cells; type: functional; conditions: Homo sapiens
IGROV-1 = assay: Growth inhibition in IGROV1 cells; type: functional; conditions: Homo sapiens
SNB-19 = assay: Growth inhibition in SNB19 cells; type: functional; conditions: Homo sapiens
EKVX = assay: Growth inhibition in EKVX cells; type: functional; conditions: Homo sapiens
NCI-H322M = assay: Growth inhibition in NCI-H322M cells; type: functional; conditions: Homo sapiens
Tubulin = assay: Inhibition of tubulin polymerization; type: protein-complex assay, Homo sapiens
In short: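 Kit-based assay run per the manufacturer's instructions. Tubulin (>99% pure, 3 mg/mL) in G-PEM buffer, in a prewarmed plate with compound at 0.03–30 μM. OD340 nm read every 60 s at 37 °C for 1 h.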

SMILES: COc1ccc(-n2cnnc2-c2cc(OC)c(OC)c(OC)c2)cc1F
- GI50 (T47D): > 100000 nM
- GI50 (SK-OV-3): 8320 nM
- GI50 (BT-549): 9330 nM
- GI50 (TK-10): > 100000 nM
- GI50 (NCI-H522): 4570 nM
- IC50 (HeLa): 173 nM
- GI50 [1]: 6460 nM
- IC50 (HCT-116): 365 nM
- GI50 (SF-539): 3890 nM
- IC50 (ZR-75-1): 367 nM
- GI50 (A498): 8130 nM
- GI50 (786-0): 3160 nM
- GI50 (M14): 2240 nM
- GI50 (COLO 205): 3980 nM
- GI50 [2]: 6460 nM
- GI50 (OVCAR-4): 5250 nM
- GI50 (UACC-62): 3630 nM
- GI50 (DU-145): 4790 nM
- GI50 (SF-295): 1860 nM
- GI50 (HOP-62): 2040 nM
- GI50 (SF-268): 9330 nM
- GI50 (MDA-MB-435): 331 nM
- GI50 (NCI/ADR-RES): 2000 nM
- GI50 (UACC-257): > 100000 nM
- GI50 [3]: 1660 nM
- GI50 (SNB-75): 3020 nM
- GI50 (SK-MEL-5): 2570 nM
- GI50 [4]: 3020 nM
- GI50 (CAKI-1): 2950 nM
- GI50 (SW-620): 4070 nM
- GI50 (NCI-H23): 2240 nM
- GI50 (SK-MEL-28): 39800 nM
- GI50 (ACHN): 5620 nM
- GI50 (NCI-H226): 7080 nM
- GI50 (KM12): 1450 nM
- GI50 (HL-60): 6030 nM
- GI50 (SN12C): 4680 nM
- GI50 (OVCAR-3): 2090 nM
- GI50 (NCI-H460): 3160 nM
- GI50 (HCC 2998): 631 nM
- GI50 (PC-3): 3020 nM
- GI50 (HOP-92): 5370 nM
- GI50 (OVCAR-5): 5620 nM
- GI50 (HT-29): 3160 nM
- GI50 (LOX IMVI): 5130 nM
- GI50 (RXF 393): 1700 nM
- IC50 [5]: 1480 nM
- GI50 (MCF7): 1000 nM
- GI50 (K562): 759 nM
- GI50 (OVCAR-8): 6310 nM
- IC50 [6]: 399 nM
- GI50 (CCRF-CEM): 2570 nM
- GI50 (A549): 12000 nM
- GI50 (UO-31): 17800 nM
- GI50 (U-251): 5130 nM
- GI50 (IGROV-1): 4900 nM
- GI50 (SNB-19): 6310 nM
- GI50 (EKVX): 89100 nM
- GI50 (NCI-H322M): 8130 nM

SMILES: COc1cc(-c2nncn2-c2ccc(N(C)C)cc2)cc(OC)c1OC
- GI50 (T47D): 47.9 nM
- GI50 (SK-OV-3): 347 nM
- GI50 (BT-549): 25100 nM
- GI50 (TK-10): 1660 nM
- GI50 (NCI-H522): 57.5 nM
- IC50 (HeLa): 29.6 nM
- GI50 [1]: 417 nM
- IC50 (HCT-116): 91.5 nM
- GI50 (SF-539): 324 nM
- IC50 (ZR-75-1): 308 nM
- GI50 (A498): 490 nM
- GI50 (786-0): 398 nM
- GI50 (M14): 50.1 nM
- GI50 (COLO 205): 87.1 nM
- GI50 [2]: 1020 nM
- GI50 (OVCAR-4): 20900 nM
- GI50 (UACC-62): 95.5 nM
- GI50 (DU-145): 1860 nM
- GI50 (SF-295): 37.1 nM
- GI50 (HOP-62): 275 nM
- GI50 (SF-268): 34.7 nM
- GI50 (MDA-MB-435): < 10 nM
- GI50 (NCI/ADR-RES): 129 nM
- GI50 (UACC-257): 100000 nM
- GI50 [3]: 60.3 nM
- GI50 (SNB-75): 107 nM
- GI50 (SK-MEL-5): 69.2 nM
- GI50 [4]: 60.3 nM
- GI50 (CAKI-1): 135 nM
- GI50 (SW-620): 75.9 nM
- GI50 (NCI-H23): 6760 nM
- GI50 (ACHN): 204 nM
- GI50 (NCI-H226): 100000 nM
- GI50 (KM12): 26.3 nM
- GI50 (HL-60): 105 nM
- GI50 (SN12C): 724 nM
- GI50 (OVCAR-3): 34.7 nM
- GI50 (NCI-H460): 178 nM
- GI50 (HCC 2998): 85.1 nM
- GI50 (PC-3): 28.2 nM
- GI50 (HOP-92): 389 nM
- GI50 (OVCAR-5): 4270 nM
- GI50 (HT-29): 30.9 nM
- GI50 (LOX IMVI): 219 nM
- GI50 (RXF 393): 1620 nM
- IC50 [5]: 323 nM
- IC50 (Tubulin): 4100 nM
- GI50 (MCF7): 275 nM
- GI50 (K562): 12.9 nM
- GI50 (OVCAR-8): 2570 nM
- IC50 [6]: 119 nM
- GI50 (CCRF-CEM): 61.7 nM
- GI50 (A549): 398 nM
- GI50 (UO-31): 955 nM
- GI50 (U-251): 151 nM
- GI50 (IGROV-1): 95.5 nM
- GI50 (SNB-19): 204 nM
- GI50 (EKVX): > 100000 nM
- GI50 (NCI-H322M): 2630 nM
